Experimental data taken from ChEMBL document CHEMBL1141231, “Discovery and development of a new class of potent, selective, orally active oxytocin receptor antagonists” (J Med Chem, 2005).
Converted amounts (≈) assume the structure as drawn. Where a SMILES comes first, the peptide text is derived from it. Bridges are numbered along the chain shown (N, C = ends). [ ]: non-standard residue; d: D form. Orn = NCCC[C@H](N)C(=O)O; Mpa = O=C(O)CCS

Assays:
[1] = target: T1, Oxytocin receptor (Homo sapiens) (UniProt P30559); assay: Displacement of [125I]OVTA antagonist from human oxytocin receptor expressed in HEK293-EBNA cells at 10 uM; format: cell-based
T1 sequence (whole entry): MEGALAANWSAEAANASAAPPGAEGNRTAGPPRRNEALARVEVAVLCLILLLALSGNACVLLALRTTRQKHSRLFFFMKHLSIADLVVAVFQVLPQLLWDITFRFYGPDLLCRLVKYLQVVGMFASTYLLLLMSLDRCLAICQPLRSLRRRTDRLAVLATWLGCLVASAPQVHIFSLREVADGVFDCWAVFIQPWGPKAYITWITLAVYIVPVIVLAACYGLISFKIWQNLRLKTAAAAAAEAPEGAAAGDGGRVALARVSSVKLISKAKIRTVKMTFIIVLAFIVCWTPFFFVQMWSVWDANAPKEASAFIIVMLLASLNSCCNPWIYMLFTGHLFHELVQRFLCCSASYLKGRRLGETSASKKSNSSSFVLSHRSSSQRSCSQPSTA

Vasopressin V1a receptor [2] = target: T2, Vasopressin V1a receptor (Homo sapiens, UniProt P37288); settings: HEK293-EBNA, at 10 µM
Target sequence in this assay (P37288 whole entry, looked up): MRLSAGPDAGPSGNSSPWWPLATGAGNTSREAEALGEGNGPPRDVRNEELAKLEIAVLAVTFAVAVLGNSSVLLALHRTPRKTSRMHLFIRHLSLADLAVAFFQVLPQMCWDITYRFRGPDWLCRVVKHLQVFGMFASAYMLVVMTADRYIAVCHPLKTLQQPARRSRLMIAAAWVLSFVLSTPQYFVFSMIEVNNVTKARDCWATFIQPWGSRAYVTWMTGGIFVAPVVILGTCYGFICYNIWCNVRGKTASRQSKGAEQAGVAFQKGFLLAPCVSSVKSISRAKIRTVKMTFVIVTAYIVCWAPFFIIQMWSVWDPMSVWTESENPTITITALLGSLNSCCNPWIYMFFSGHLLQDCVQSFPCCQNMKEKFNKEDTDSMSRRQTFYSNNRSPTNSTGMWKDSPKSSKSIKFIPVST

[3] = Solubility in aqueous medium; format: physicochemical
[4] = Solubility in saline; format: physicochemical
Oxytocin receptor [5] = target: T3, Oxytocin receptor (Homo sapiens, UniProt P30559); assay: biochemical; format: cell-based, HEK293-EBNA
T3 sequence (P30559 whole entry): T1 sequence (whole entry)

Vasopressin V1a receptor [6] = target: T2, Vasopressin V1a receptor; assay: Displacement of [125I]LVA antagonist from human vasopressin 1a receptor expressed in HEK293-EBNA cells; format: cell-based
Target sequence in this assay (P37288 whole entry): as the sequence (P37288 whole entry, looked up) above

Liver microsomes = assay: Stability of compound in presence of human liver microsomes; format: ADME, Microsome
In short: (§1)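 Liver microsomes (human or rat) at final […] in 0.1 M phosphate pH 7.4 with compound at final 40 µM (1% DMSO), preincubated at 37 °C; reaction started with 1 mM NADPH; stopped with cold acetonitrile at 0, 20 and 60 min.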

[7] = Inhibitory activity against cytochrome P450; format: ADME
In short: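 Baculovirus/insect-cell expressed CYP isoforms incubated with compound at several concentrations in 1% DMSO plus isoform-specific fluorogenic substrate; fluorescence after a fixed reaction time used to compute % inhibition and IC50.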

Homo sapiens = organism: Homo sapiens; assay: Selectivity for human vasopressin V1a receptor over human oxytocin receptor
Oxytocin receptor [8] = target: T3, Oxytocin receptor; assay: Inhibitory activity against human Oxytocin induced intracellular Calcium mobilization in human Oxytocin receptor transfected HEK293-EBNA cells; format: functional, cell-based
[9] = target: T4, Oxytocin receptor (Rattus norvegicus) (UniProt P70536); assay: Inhibition of oxytocin-induced uterine contractions in nonpregnant rats administered at 10 mg/kg, iv; format: functional, organism-based; parameters: dose 10 mg/kg
T4 sequence (whole entry): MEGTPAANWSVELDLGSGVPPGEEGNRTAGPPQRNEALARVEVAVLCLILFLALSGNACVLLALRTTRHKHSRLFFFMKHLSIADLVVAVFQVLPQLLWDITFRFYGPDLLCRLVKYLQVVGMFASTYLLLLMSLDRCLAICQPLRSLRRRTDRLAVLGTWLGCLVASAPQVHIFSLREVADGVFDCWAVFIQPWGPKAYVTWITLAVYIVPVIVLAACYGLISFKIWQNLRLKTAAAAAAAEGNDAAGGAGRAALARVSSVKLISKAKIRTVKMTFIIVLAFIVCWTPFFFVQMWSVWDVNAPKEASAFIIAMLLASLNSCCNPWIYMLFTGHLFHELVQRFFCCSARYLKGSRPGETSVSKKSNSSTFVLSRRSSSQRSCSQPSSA
In short: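 Anaesthetized nonpregnant rats; compound given as a solution by iv infusion in NP3S, PEG/saline or saline. Uterine intraluminal pressure AUC is read relative to the third OT injection. Inhibition is taken versus vehicle values at 5 min after OT administration.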

[10] = Stability of compound in presence of rat liver microsomes; format: ADME; in short: as §1
Oxytocin receptor [11] = target: T5, Oxytocin receptor (Rattus norvegicus, UniProt P70536); assay: Displacement of [125I]OVTA antagonist from rat oxytocin receptor expressed in HEK293-EBNA cells; format: cell-based
T5 sequence (P70536 whole entry): T4 sequence (whole entry)

[12] = target: T4, Oxytocin receptor (Rattus norvegicus); assay: Inhibition of oxytocin-induced uterine contractions in nonpregnant rats administered at 30 mg/kg, po; format: functional, organism-based; parameters: dose 30 mg/kg
In short: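 Anaesthetized nonpregnant rats dosed orally by esophagus cannulation with a solution in NP3S, PEG/saline or saline. Uterine intraluminal pressure AUC is read versus vehicle. The value is the maximum inhibition within a 3 h interval after OT administration.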

[13] = target: T4, Oxytocin receptor (Rattus norvegicus); assay: In vivo efficacy against oxytocin-induced uterine contractions in nonpregnant rats administered iv; format: functional, organism-based
In short: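 Anaesthetized nonpregnant rats; compound given as a solution by iv infusion in NP3S, PEG/saline or saline. Contractions read as AUC of intraluminal uterine pressure over 35 min, relative to the third OT injection, and expressed as % inhibition versus a vehicle group. ED50 is taken from a dose-response curve of peak inhibition values.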

[14] = aqueous medium, read-out: Solubility

SMILES: Cc1ccc(N(CC(=O)N/N=C/c2ccccc2Cl)S(=O)(=O)c2ccccc2)cc1
- inhibition [1]: < 50%
- inhibition (Vasopressin V1a receptor [2]): < 50%

SMILES: O=C(CN(CCc1ccccc1)S(=O)(=O)c1ccccc1)N1CCc2ccccc2C1
- inhibition [1]: < 50%
- inhibition (Vasopressin V1a receptor [2]): < 50%

SMILES: Cl.O=C(CN(c1ccc(Cl)cc1)S(=O)(=O)c1ccc(OCCN2CCOCC2)cc1)/N=N/c1c(O)[nH]c2ccccc12
- solubility [3, 14]: 127 µg/mL
- solubility [4]: 2.5 µg/mL

SMILES: COc1ccc(S(=O)(=O)N(CC(=O)Nc2cccc(Cl)c2C)c2ccc(C)cc2)cc1OC
- inhibition (Vasopressin V1a receptor [2]): < 50%
- Ki (Oxytocin receptor [5]): 620 nM

SMILES: CCN(CC)C(=O)CN(c1ccc(OC)cc1)S(=O)(=O)c1ccccc1
- inhibition [1]: < 50%
- inhibition (Vasopressin V1a receptor [2]): < 50%

SMILES: CN(C)CCCNC(=O)CCc1ccc(S(=O)(=O)N(CC(=O)/N=N/c2c(O)[nH]c3ccccc23)c2ccc(Cl)cc2)cc1.O=C(O)/C=C/C(=O)O
- solubility [3, 14]: 20000 µg/mL
- solubility [4]: 10000 µg/mL

SMILES: Cc1ccc(N(CC(=O)N/N=C/c2ccccc2F)S(=O)(=O)c2ccccc2)cc1
- inhibition [1]: < 50%
- inhibition (Vasopressin V1a receptor [2]): < 50%

SMILES: O=C(CN(c1ccc(Cl)cc1)S(=O)(=O)c1ccccc1)N/N=C/c1ccccc1O
- inhibition (Vasopressin V1a receptor [2]): < 50%
- Ki (Oxytocin receptor [5]): 67 nM

SMILES: CN(C)CCCOc1ccc(S(=O)(=O)N(CC(=O)/N=N/c2c(O)[nH]c3ccccc23)c2ccc(Cl)cc2)cc1.Cl
- solubility [3, 14]: 180 µg/mL
- solubility [4]: 7 µg/mL

SMILES: CN(C)CCCOc1ccc(S(=O)(=O)N(CC(=O)N/N=C2\C(=O)Nc3ccncc32)c2ccc(Cl)cc2)cc1
- Ki (Vasopressin V1a receptor [6]): 618 nM
- MET (Liver microsomes): 20%
- IC50 [7]: > 1000 nM
- Ratio Ki (Homo sapiens): 5
- IC50 (Oxytocin receptor [8]): 840 nM
- inhibition [9]: 23.8%
- Ki (Oxytocin receptor [5]): 115 nM
- metabolised [10]: 41%
- Ki (Oxytocin receptor [11]): 140 nM

SMILES: CCOc1ccc(C[C@H]2NC(=O)CCSSC[C@@H](C(=O)N3CCC[C@H]3C(=O)N[C@@H](CCCN)C(=O)NCC(N)=O)NC(=O)[C@H](CC(N)=O)NC(=O)[C@H]([C@@H](C)O)NC(=O)[C@H]([C@@H](C)CC)NC2=O)cc1 [ATOSIBAN] ([Mpa][dY](Et)ITNCP[Orn]G-NH2; disulfide 1-6)
- Ki (Vasopressin V1a receptor [6]): 0.63 nM
- IC50 (Oxytocin receptor [8]): 59 nM
- Ki (Oxytocin receptor [5]): 27 nM
- Ki (Oxytocin receptor [11]): 76 nM

SMILES: Cc1ccc(N(CC(=O)Nc2cccc(Cl)c2C)S(C)(=O)=O)cc1
- inhibition [1]: < 50%
- inhibition (Vasopressin V1a receptor [2]): < 50%

SMILES: CNCCCC12CCC(c3ccccc31)c1ccccc12.Cl [MAPROTILINE HYDROCHLORIDE]
- solubility ([3]; buffer): 580 µg/mL
- solubility [4]: 2 µg/mL

SMILES: CCOc1ccc(S(=O)(=O)N(CC(=O)NN)c2ccc(C)cc2)cc1
- inhibition [1]: < 50%
- inhibition (Vasopressin V1a receptor [2]): < 50%

SMILES: CCOc1ccc(S(=O)(=O)N(CC(=O)OC)c2ccc(C)cc2)cc1
- inhibition [1]: < 50%
- inhibition (Vasopressin V1a receptor [2]): < 50%

SMILES: O=C(CN(c1ccc(Cl)cc1)S(=O)(=O)c1ccc(OCCN2CCOCC2)cc1)N/N=C1\C(=O)Nc2ccccc21
- Ki (Vasopressin V1a receptor [6]): 133 nM
- MET (Liver microsomes): 57%
- inhibition [12]: 30%
- IC50 [7]: > 1000 nM
- ED50 [13]: 9.4 mg/kg
- Ratio Ki (Homo sapiens): 148
- inhibition [9]: 43%
- Ki (Oxytocin receptor [5]): 0.9 nM
- metabolised [10]: 21%
- Ki (Oxytocin receptor [11]): 8 nM

SMILES: COc1ccccc1/C=N/NC(=O)CN(c1ccc(C)cc1)S(=O)(=O)c1ccccc1
- inhibition [1]: < 50%
- inhibition (Vasopressin V1a receptor [2]): < 50%

SMILES: CC(C)CCN(CC(=O)N1CCc2ccccc2C1)S(=O)(=O)c1ccccc1
- inhibition [1]: < 50%
- inhibition (Vasopressin V1a receptor [2]): < 50%

SMILES: CCOc1ccc(S(=O)(=O)N(CC(=O)N/N=C2\C(=O)Nc3ccccc32)c2ccc(C)cc2)cc1
- ED50 [13]: 10 mg/kg
- Ratio Ki (Homo sapiens): 100
- inhibition [9]: 49.9%

SMILES: COc1ccc(N(CC(=O)Nc2cccc(Cl)c2C)S(=O)(=O)c2ccccc2)cc1Cl
- inhibition [1]: < 50%
- inhibition (Vasopressin V1a receptor [2]): < 50%

SMILES: O=C(CN(c1ccccc1)S(=O)(=O)c1ccccc1)N/N=C1\C(=O)Nc2ccccc21
- inhibition (Vasopressin V1a receptor [2]): < 50%
- Ki (Oxytocin receptor [5]): 90 nM

SMILES: Cc1ccc(N(CC(=O)N/N=C/c2ccccc2O)S(=O)(=O)c2ccccc2)cc1
- inhibition (Vasopressin V1a receptor [2]): < 50%
- Ki (Oxytocin receptor [5]): 67 nM

SMILES: CN(C)CCOc1ccc(S(=O)(=O)N(CC(=O)N/N=C2\C(=O)Nc3ccccc32)c2ccc(Cl)cc2)cc1
- Ki (Vasopressin V1a receptor [6]): 176 nM
- Ratio Ki (Homo sapiens): 84
- IC50 (Oxytocin receptor [8]): 59 nM
- Ki (Oxytocin receptor [5]): 2.1 nM
- Ki (Oxytocin receptor [11]): 15 nM

SMILES: CN(C)CCCOc1ccc(S(=O)(=O)N(CC(=O)N/N=C2\C(=O)NC(=O)c3ccccc32)c2ccc(Cl)cc2)cc1
- Ki (Vasopressin V1a receptor [6]): 730 nM
- solubility [3, 14]: 580 µg/mL (≈ 970 µM)
- MET (Liver microsomes): 91%
- IC50 [7]: > 1000 nM
- Ratio Ki (Homo sapiens): 456
- IC50 (Oxytocin receptor [8]): 15 nM
- inhibition [9]: 39.8%
- solubility [4]: 2 µg/mL (≈ 3.34 µM)
- Ki (Oxytocin receptor [5]): 1.6 nM
- metabolised [10]: 89%
- Ki (Oxytocin receptor [11]): 2.7 nM

SMILES: O=C(CN(c1ccc(Cl)cc1)S(=O)(=O)c1ccccc1)Nc1ccccc1
- inhibition [1]: < 50%
- inhibition (Vasopressin V1a receptor [2]): < 50%

SMILES: O=C(CCc1ccc(S(=O)(=O)N(CC(=O)N/N=C2\C(=O)Nc3ccccc32)c2ccc(Cl)cc2)cc1)NCCCO
- Ki (Vasopressin V1a receptor [6]): 94 nM
- solubility [3, 14]: < 1 µg/mL
- Ratio Ki (Homo sapiens): 102
- solubility [4]: < 1 µg/mL
- Ki (Oxytocin receptor [5]): 0.9 nM

SMILES: CN(C)CCCOc1ccc(S(=O)(=O)N(CC(=O)N/N=C2\C(=O)Nc3ccccc32)c2ccc(Cl)cc2)cc1
- Ki (Vasopressin V1a receptor [6]): 65 nM
- MET (Liver microsomes): 0%
- inhibition [12]: 22%
- IC50 [7]: > 1000 nM
- ED50 [13]: 7.5 mg/kg
- Ratio Ki (Homo sapiens): 59
- IC50 (Oxytocin receptor [8]): 14 nM
- inhibition [9]: 67.4%
- Ki (Oxytocin receptor [5]): 1.1 nM
- metabolised [10]: 26%
- Ki (Oxytocin receptor [11]): 4.6 nM

SMILES: CN(C)CCCNC(=O)CCc1ccc(S(=O)(=O)N(CC(=O)/N=N/c2c(O)[nH]c3ccccc23)c2ccc(Cl)cc2)cc1.O=C(O)C(F)(F)F
- solubility [3, 14]: 20000 µg/mL
- solubility [4]: < 1 µg/mL

SMILES: COCCOc1ccc(S(=O)(=O)N(CC(=O)N/N=C2\C(=O)Nc3ccccc32)c2ccc(Cl)cc2)cc1
- Ki (Vasopressin V1a receptor [6]): 1180 nM
- solubility [3, 14]: < 1 µg/mL
- Ratio Ki (Homo sapiens): 171
- solubility [4]: < 1 µg/mL
- Ki (Oxytocin receptor [5]): 7 nM
- Ki (Oxytocin receptor [11]): 33 nM

SMILES: CN(C)CCCOc1ccc(S(=O)(=O)N(CC(=O)/N=N/c2c(O)[nH]c3ccncc23)c2ccc(Cl)cc2)cc1.O=C(O)C(F)(F)F
- solubility [3, 14]: 20000 µg/mL
- solubility [4]: 10000 µg/mL
